Results published in publication PMC9851031 (ACS Omega, 2023).

Experiments:
Format in all cases: in vivo
Swiss albino mice = test: Acute toxicity; details: for number of animals dead/tot number of animals tested: i.p., observed 24 h
In short: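 Albino mice, five per cage, on a 12 h light/dark cycle, fasted overnight. Acute toxic-class testing followed OECD 423. Deaths and signs of toxicity were recorded after dosing to estimate the median lethal dose.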

[1] = system: MES-induced seizure in albino mice; test: Maximum electroshock; details: i.p. in mice, 4.0 h; doses 30, 100, 300 mg/kg
In short: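 Albino mice, fasted overnight, received test compound i.p. in PEG-200 at 30, 100 and 300 mg/kg. Electroshock was 60-cycle alternating current, 50 mA for 0.25 s, delivered via ear-clip electrodes, with testing at 0.5 and 4 h after dosing. Protection meant abolition of hind limb tonic extension. The minimum dose protecting more than half of animals (n = 5) was recorded.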

albino mice = test: Rotarod neurotoxicity test; details: doses 30, 100, 300 mg/kg; for neurotoxicity minimum dose: i.p. in mice
In short: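 Albino mice of either sex, housed five per cage on a 12 h light/dark cycle and fasted overnight, were first trained to balance on a 3.2 cm diameter rod turning at 6 rpm. Trained mice then received test compound i.p. in PEG-200 at 30, 100 or 300 mg/kg. Neurotoxicity was scored as failure to stay on the rod for at least 1 min in each of three successive trials.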

mice = test: Antidepressant activity: locomotor activity by actophotometer; details: for depressant effect (in words): actophotometer, 100 mg/kg; for % reduction in locomotor activity / locomotor activity score, after treatment means ± SEM: n = 5, 5 min
In short: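 Actophotometer test in mice. Test compound at 100 mg/kg or diazepam standard was given intraperitoneally. Locomotor activity scores were taken at baseline and after treatment over a 5 min span, n = 5. Percent reduction in locomotor activity was calculated against control. Data are mean ± SEM, analysed by one-way ANOVA with Dunnett's test.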

[2] = system: scPTZ-induced seizure in albino mice; test: Subcutaneous pentylenetetrazole; details: Mus musculus, ip, 4 h, read-out: scPTZ minimum dose for antiepileptic potential
In short: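 Overnight-fasted albino mice were dosed i.p. with test compound in PEG-200 at 30, 100 and 300 mg/kg and observed at 0.5 and 4 h. Pentylenetetrazole was injected subcutaneously in the posterior midline. Protection meant no clonic spasm episode lasting 5 s, n = 5 per group. The minimum protective dose was reported.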

[3] = 100 mg/kg, after a few minutes of administration

SMILES | number of animals dead/tot number of animals tested (Swiss albino mice; dosage 5 mg/kg) | number of animals dead/tot number of animals tested (Swiss albino mice; dosage 30 mg/kg) | number of animals dead/tot number of animals tested (Swiss albino mice; dosage 100 mg/kg) | number of animals dead/tot number of animals tested (Swiss albino mice; dosage 300 mg/kg) | HLTE (MES) minimum dose for antiepileptic potential [1] | neurotoxicity minimum dose (albino mice; 0.5 h) | neurotoxicity minimum dose (albino mice; 4.0 h) | acute toxicity observation (Swiss albino mice; [3]) | acute toxicity observation (Swiss albino mice; 300 mg/kg body weight, 24 h) | depressant effect (in words) (mice) | % reduction in locomotor activity (mice; dose 100 mg/kg) | locomotor activity score, after treatment means ± SEM (mice; dose 100 mg/kg) | neurotoxicity (in words) (albino mice) | % reduction in locomotor activity (mice; 4 mg/kg (intraperitoneally)) | locomotor activity score, after treatment means ± SEM (mice; 4 mg/kg (intraperitoneally)) | minimal effective dose [2]
COc1ccc(-c2nc3ccccc3s2)cc1OCc1nnc(-c2ccc(N)cc2)o1 [6a, 4-[5-(5-Benzothiazol-2-yl-2-methoxy-phenoxymethyl)-[1,3,4]oxadiazol-2-yl]-phenylamine] | 0/3 | 0/3 | 0/3 | 0/3 |  |  |  |  |  |  |  |  |  |  |  | 
COc1ccc(-c2nnc(COc3cc(-c4nc5ccccc5s4)ccc3OC)o2)cc1 [6b, 2-{4-Methoxy-3-[5-(4-methoxy-phenyl)-[1,3,4]oxadiazol-2-ylmethoxy]-phenyl}-benzothiazole] | 0/3 | 0/3 | 0/3 | 0/3 | failed to exhibit activity |  |  |  |  |  |  |  |  |  |  | 
COc1ccc(-c2nc3ccccc3s2)cc1OCc1nnc(-c2ccc(Br)cc2)o1 [6c, 2-{3-[5-(4-Bromo-phenyl)-[1,3,4]oxadiazol-2-ylmethoxy]-4-methoxy-phenyl}-benzothiazole] | 0/3 | 0/3 | 1/3 | 2/3 | failed to exhibit activity | 300 mg/kg | 300 mg/kg | slight spasmodic behavior | mortality with involuntary movements |  |  |  |  |  |  | 
COc1ccc(-c2nc3ccccc3s2)cc1OCc1nnc(-c2ccccc2)o1 [6d, 2-[4-Methoxy-3-(5-phenyl-[1,3,4]oxadiazol-2-ylmethoxy)-phenyl]-benzothiazole] | 0/3 | 0/3 | 0/3 | 2/3 |  |  |  |  | mortality with involuntary movements |  |  |  |  |  |  | 
COc1ccc(-c2nc3ccccc3s2)cc1OCc1nnc(Cc2ccccc2)o1 [6e, 2-[3-(5-Benzyl-[1,3,4]oxadiazol-2-ylmethoxy)-4-methoxy-phenyl]-benzothiazole] | 0/3 | 0/3 | 1/3 | 1/3 |  |  |  | slight spasmodic behavior | mortality with involuntary movements |  |  |  |  |  |  | 
COc1ccc(-c2nc3ccccc3s2)cc1OCc1nnc(-c2ccc(Cl)cc2)o1 [6g, 2-{3-[5-(4-Chloro-phenyl)-[1,3,4]oxadiazol-2-ylmethoxy]-4-methoxy-phenyl}-benzothiazole] | 0/3 | 0/3 | 0/3 | 1/3 |  |  |  |  | mortality with involuntary movements |  |  |  |  |  |  | 
COc1ccc(-c2nc3ccccc3s2)cc1OCc1nnc(-c2ccc([N+](=O)[O-])cc2)o1 [6h, 2-{4-Methoxy-3-[5-(4-nitro-phenyl)-[1,3,4]oxadiazol-2-ylmethoxy]-phenyl}-benzothiazole] | 0/3 | 0/3 | 0/3 | 0/3 |  |  |  |  |  | not depressants | 0.37% | 373.4 ± 3.85^ns | no neurotoxicity |  |  | 
COc1ccc(-c2nc3ccccc3s2)cc1OCc1nnc(C(c2ccccc2)c2ccccc2)o1 [6i, 2-[3-(5-Benzhydryl-[1,3,4]oxadiazol-2-ylmethoxy)-4-methoxy-phenyl]-benzothiazole] | 0/3 | 0/3 | 0/3 | 1/3 |  |  |  |  | mortality with involuntary movements |  |  |  |  |  |  | 
COc1ccc(-c2nc3ccccc3s2)cc1OCc1nnc(-c2cc([N+](=O)[O-])cc([N+](=O)[O-])c2O)o1 [6j, 2-[5-(5-Benzothiazol-2-yl-2-methoxy-phenoxymethyl)-[1,3,4]oxadiazol-2-yl]-4,6-dinitro-phenol] | 0/3 | 0/3 | 0/3 | 0/3 |  |  |  |  |  | not depressants | 0.48% | 368.8 ± 2.63^ns | no neurotoxicity |  |  | 
COc1ccc(-c2nc3ccccc3s2)cc1OCc1nnc(-c2c(C)cccc2C)o1 [6k, 2-{3-[5-(2,6-Dimethylphenyl)-[1,3,4]oxadiazol-2-ylmethoxy]-4-methoxy-phenyl}-benzothiazole] | 0/3 | 0/3 | 0/3 | 1/3 |  |  |  |  | mortality with involuntary movements |  |  |  |  |  |  | 
COc1ccc(-c2nc3ccccc3s2)cc1OCc1nnc(-c2ccc(O)cc2)o1 [6l, 4-[5-(5-Benzothiazol-2-yl-2-methoxy-phenoxymethyl)-[1,3,4]oxadiazol-2-yl]-phenol] | 0/3 | 0/3 | 0/3 | 0/3 |  |  |  |  |  | not depressants | 0.73% | 375.8 ± 3.65^ns | no neurotoxicity |  |  | 
COc1ccc(-c2nc3ccccc3s2)cc1OCc1nnc(-c2ccc(N(C)C)cc2)o1 [6m, {4-[5-(5-Benzothiazol-2-yl-2-methoxy-phenoxymethyl)-[1,3,4]oxadiazol-2-yl]-phenyl}-dimethylamine] | 0/3 | 0/3 | 0/3 | 0/3 | failed to exhibit activity |  |  |  |  |  |  |  |  |  |  | 
COc1ccc(-c2nc3ccccc3s2)cc1OCc1nnc(-c2c(OC)cccc2OC)o1 [6n, 2-{3-[5-(2,6-Dimethoxyphenyl)-[1,3,4]oxadiazol-2-ylmethoxy]-4-methoxy-phenyl}benzothiazole] | 0/3 | 0/3 | 0/3 | 0/3 |  |  |  |  |  |  |  |  |  |  |  | 
CN1C(=O)CN=C(c2ccccc2)c2cc(Cl)ccc21 [diazepam, reference compound] |  |  |  |  |  |  |  |  |  |  |  |  |  | 80.4% | 74.6 ± 2.65 | 
CCC1(c2ccccc2)C(=O)NC(=O)NC1=O [phenobarbital, reference compound] | 0/3 | 0/3 | 0/3 | 0/3 |  | 100 mg/kg | 300 mg/kg |  |  |  |  |  |  |  |  | 100 mg/kg
O=C1NC(=O)C(c2ccccc2)(c2ccccc2)N1 [phenytoin, reference compound] | 0/3 | 0/3 | 0/3 | 0/3 |  | 100 mg/kg | 100 mg/kg |  |  |  |  |  |  |  |  | 
